Measured values from article PMC10395482 (Heliyon, 2023).

Columns and labels:
MHCC97L xenograft = experiment: MHCC97L subcutaneous xenograft; format: in vivo, BALB/c nude mice; details: 14 days
Procedure, shortened: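 Five-week-old male BALB/c nude mice received MHCC97L cells subcutaneously in the axilla (1 × 10^7 cells in 0.1 mL saline). At 50 mm3 they were randomized to groups and given the test compound in saline by tail vein (10, 20, 30 mg/kg; 0.1 mL/20 g). Tumor volume, calculated as (short diameter)2 × long diameter/2, and body weight were recorded every 2 days. Mice were sacrificed after 14 days; one-way ANOVA with Dunnett's test was used.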

[1] = system: chick embryo chorioallantoic membrane; experiment: Chick chorioallantoic membrane; format: in vivo; details: VEGF 0.5 μg, 48 h; n = 5
Procedure, shortened: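 Fertilized eggs were held at 37 °C and 60% humidity for 5 days and turned 180° every 24 h. On day 6 the shell was opened along the air chamber and sterile rubber rings were placed at the aorta. Test compound in saline (0, 10, 50, 250 μM; 50 μL) was added inside the ring, and eggs were sealed for 48 h. Vascular density was calculated as vessel area/view area from stereomicroscope images.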

Compound	Tumor Inhibition Rate (MHCC97L xenograft; PTK787 50 mg/kg, n = 5) [%]	Tumor Weight (MHCC97L xenograft; PTK787 50 mg/kg, mean ± SD, n = 5, *** p < 0.001 vs saline)	tumor growth, volume and weight (in words) (MHCC97L xenograft; SAIF 10, 20, 30 mg/kg or PTK787 50 mg/kg, vs control)	angiogenesis in CAM, VEGF alone [1]
Clc1ccc(Nc2nnc(Cc3ccncc3)c3ccccc23)cc1 [PTK787]	88.78	0.146 ± 0.049 *** g	decreased MHCC97L transplanted tumor growth and significantly reduced mean tumor volume	
VEGF				significantly increased neoangiogenesis
